According to publication PMC11492202 (RSC Advances, 2024):

Tests used:
Bacillus subtilis = experiment: Antibacterial disc diffusion assay; format: cell-based; conditions: 37 °C, 24 hours
Method in brief: (§1)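 Organisms grown overnight in nutrient broth, adjusted to 0.5 McFarland turbidity and spread evenly on Mueller-Hinton agar with sterile cotton brushes. Sterile 4 mm paper discs were impregnated with test compound and placed on the inoculated plates. Rifampin served as the positive control and DMSO as the negative control. Plates were incubated at 37 °C for 24 h, and inhibition zones were measured in mm.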

Escherichia coli = experiment: Antibacterial disc diffusion assay; format: cell-based; conditions: 37 °C, 24 hours
Method in brief: as §1

α-amylase = experiment: In vitro α-amylase inhibition assay; format: biochemical; conditions: read-out: α-Amylase inhibition IC50 ± SEM; starch substrate, pH 6.9
Proteinase K = Proteinase K (Parengyodontium album, UniProt P06873); experiment: In vitro proteinase K inhibition assay; format: biochemical, Tritirachium album Limber
Sequence of Proteinase K (P06873 106-384): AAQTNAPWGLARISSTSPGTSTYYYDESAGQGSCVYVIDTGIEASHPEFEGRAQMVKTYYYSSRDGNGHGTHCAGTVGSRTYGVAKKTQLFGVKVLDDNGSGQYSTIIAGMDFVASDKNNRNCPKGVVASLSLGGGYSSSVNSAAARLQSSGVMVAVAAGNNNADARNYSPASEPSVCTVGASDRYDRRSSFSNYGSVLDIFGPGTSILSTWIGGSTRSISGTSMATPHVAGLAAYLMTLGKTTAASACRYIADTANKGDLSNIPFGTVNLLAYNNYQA

| Compound | Antibacterial zone of inhibition (Bacillus subtilis) [mm] | Antibacterial zone of inhibition (Escherichia coli) [mm] | IC50 (α-amylase) [nM] | IC50 (Proteinase K) [nM] |
| --- | --- | --- | --- | --- |
| O=C(NC(=S)Nc1nc(-c2ccccc2)cc(-c2ccc(Br)cc2)n1)c1ccccc1 [6a, N-((4-(4-Bromophenyl)-6-phenylpyrimidin-2-yl)carbamothioyl) benzamide] | 8 | 7 | 1676 ± 14 | – |
| COc1ccc(C(=O)NC(=S)Nc2nc(-c3ccccc3)cc(-c3ccc(Cl)cc3)n2)cc1OC [6b, N-((4-(4-Chlorophenyl)-6-phenylpyrimidin-2-yl)carbamothioyl)-3,4-dimethoxybenzamide] | 9 | 6 | 1612 ± 4 | 1810 ± 86 |
| Cc1ccc(-c2cc(-c3ccccc3)nc(NC(=S)NC(=O)c3ccccc3)n2)cc1 [6c, N-((4-Phenyl-6-(p-tolyl)pyrimidin-2-yl)carbamothioyl)benzamide] | 8 | 7 | 1550 ± 24 | 1830 ± 62 |
| Cc1ccc(-c2cc(-c3ccc(F)cc3)nc(NC(=S)NC(=O)c3ccccc3)n2)cc1 [6d, N-((4-(4-Fluorophenyl)-6-(p-tolyl)pyrimidin-2-yl)carbamothioyl)benzamide] | 9 | 8 | 1550 ± 23 | – |
| O=C(NC(=S)Nc1nc(-c2ccccc2)cc(-c2ccc(F)cc2)n1)c1ccccc1 [6e, N-((4-(4-Fluorophenyl)-6-phenylpyrimidin-2-yl)carbamothioyl)benzamide] | 7 | 6 | 1662 ± 10 | – |
| Cc1ccccc1C(=O)NC(=S)Nc1nc(-c2ccccc2)cc(-c2ccc(Cl)cc2)n1 [6f, N-((4-(4-Chlorophenyl)-6-phenylpyrimidin-2-yl)carbamothioyl)-2 methylbenzamide] | 6 | 7 | 1664 ± 10 | 1790 ± 80 |
| O=C(NC(=S)Nc1nc(-c2ccccc2)cc(-c2ccc(Cl)cc2)n1)c1cccc2ccccc12 [6h, N-((4-(4-Chlorophenyl)-6-phenylpyrimidin-2-yl)carbamothioyl)-1-naphthamide] | 8 | 6 | 1601 ± 8 | – |
| O=C(NC(=S)Nc1nc(-c2ccccc2)cc(-c2ccc(Cl)cc2)n1)C1CCCCC1 [6i, N-((4-(4-Chlorophenyl)-6-phenylpyrimidin-2-yl)carbamothioyl) cyclohexane carboxamide] | 11 | 7 | 1520 ± 34 | – |
| Cc1ccc(C(=O)NC(=S)Nc2nc(-c3ccccc3)cc(-c3ccc(Cl)cc3)n2)cc1 [6j, N-((4-(4-Chlorophenyl)-6-phenylpyrimidin-2-yl)carbamothioyl)-4-methylbenzamide] | 7 | 6 | 1480 ± 51 | – |
| CO[C@H]1/C=C/O[C@@]2(C)Oc3c(C)c(O)c4c(O)c(c(/C=N/N5CCN(C)CC5)c(O)c4c3C2=O)NC(=O)/C(C)=C\C=C\[C@H](C)[C@H](O)[C@@H](C)[C@@H](O)[C@@H](C)[C@H](OC(C)=O)[C@@H]1C [Rifampin, reference compound] | 26 | 17 | – | – |
